According to ChEMBL document CHEMBL1128172, “Structure-activity relationships of cyclic pentapeptide endothelin A receptor antagonists” (J Med Chem, 1995):
≈ marks a conversion by molar mass, not a printed value. One block for each compound: values may come before it. Where a SMILES comes first, the peptide text is derived from it.

Key:
[1] = target: T1, Endothelin-1 receptor (Homo sapiens, UniProt P25101); test: Inhibitory effect against Human Endothelin A receptor
T1 sequence (P25101 whole entry): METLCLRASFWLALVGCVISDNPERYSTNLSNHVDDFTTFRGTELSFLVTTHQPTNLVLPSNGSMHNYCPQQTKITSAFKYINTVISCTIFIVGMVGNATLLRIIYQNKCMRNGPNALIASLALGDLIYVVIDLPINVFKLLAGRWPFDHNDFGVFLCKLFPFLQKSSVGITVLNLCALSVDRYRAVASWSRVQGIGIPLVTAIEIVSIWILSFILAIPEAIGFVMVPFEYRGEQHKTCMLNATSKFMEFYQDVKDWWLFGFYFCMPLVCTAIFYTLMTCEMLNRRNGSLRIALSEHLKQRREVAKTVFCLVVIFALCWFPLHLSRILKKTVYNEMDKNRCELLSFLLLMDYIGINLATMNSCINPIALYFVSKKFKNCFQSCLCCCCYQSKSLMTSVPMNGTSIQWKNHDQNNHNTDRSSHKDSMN
Procedure, shortened: (§1)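 Competition binding of 12 pM [125I]ET-1 to membranes from human neuroblastoma SK-N-MC cells (ETA) or Girardi heart cells (ETB), with increasing test compound, in 50 mM Tris/HCl pH 7.4 with protease inhibitors, 1 mM EDTA and 0.3% BSA. Incubated 4 h at 25 °C, filtered, washed, gamma-counted. Nonspecific binding defined with 0.2 μM ET-1. Values are the average of two independent experiments.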

[2] = target: T2, Endothelin receptor type B (Homo sapiens, UniProt P24530); test: Inhibitory effect against Human Endothelin B receptor
T2 sequence (P24530 whole entry): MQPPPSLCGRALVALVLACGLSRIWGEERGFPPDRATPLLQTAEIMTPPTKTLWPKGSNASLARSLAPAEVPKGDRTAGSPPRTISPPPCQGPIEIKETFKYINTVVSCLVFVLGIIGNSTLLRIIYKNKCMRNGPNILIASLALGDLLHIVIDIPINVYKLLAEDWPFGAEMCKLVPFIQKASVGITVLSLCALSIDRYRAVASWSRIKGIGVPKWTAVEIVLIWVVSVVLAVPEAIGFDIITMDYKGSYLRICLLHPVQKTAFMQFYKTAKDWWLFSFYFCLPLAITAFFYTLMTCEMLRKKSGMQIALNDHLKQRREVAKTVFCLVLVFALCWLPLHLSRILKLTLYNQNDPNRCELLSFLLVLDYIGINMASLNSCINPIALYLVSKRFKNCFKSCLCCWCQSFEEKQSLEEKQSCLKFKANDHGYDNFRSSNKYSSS

[3] = target: T3, Endothelin receptor type B (Sus scrofa, UniProt P35463); test: Inhibitory effect against porcine Endothelin B receptor
T3 sequence (P35463 whole entry): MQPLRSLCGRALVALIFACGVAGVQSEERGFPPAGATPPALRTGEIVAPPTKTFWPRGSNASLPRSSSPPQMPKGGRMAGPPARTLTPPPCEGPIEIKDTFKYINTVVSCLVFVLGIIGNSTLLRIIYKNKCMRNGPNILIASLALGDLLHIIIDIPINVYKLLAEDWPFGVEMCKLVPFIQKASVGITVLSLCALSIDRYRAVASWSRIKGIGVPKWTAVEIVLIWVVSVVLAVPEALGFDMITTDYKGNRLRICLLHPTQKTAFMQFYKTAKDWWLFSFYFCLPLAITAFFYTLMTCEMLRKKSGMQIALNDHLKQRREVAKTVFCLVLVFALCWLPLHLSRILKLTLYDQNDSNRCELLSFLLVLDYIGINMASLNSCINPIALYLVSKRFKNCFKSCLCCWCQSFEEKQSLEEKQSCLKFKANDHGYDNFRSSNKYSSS

[4] = Solubility in saline; type: physicochemical; conditions: for solubility: saline, read-out: S
Procedure, shortened: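 Measured on the sodium salts, dissolved in saline.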

[5] = target: T4, Endothelin-1 receptor (Sus scrofa, UniProt Q29010); test: The compound was tested for binding inhibitory activity against Endothelin A receptor from porcine aortic smooth muscle membranes.
T4 sequence (Q29010 whole entry): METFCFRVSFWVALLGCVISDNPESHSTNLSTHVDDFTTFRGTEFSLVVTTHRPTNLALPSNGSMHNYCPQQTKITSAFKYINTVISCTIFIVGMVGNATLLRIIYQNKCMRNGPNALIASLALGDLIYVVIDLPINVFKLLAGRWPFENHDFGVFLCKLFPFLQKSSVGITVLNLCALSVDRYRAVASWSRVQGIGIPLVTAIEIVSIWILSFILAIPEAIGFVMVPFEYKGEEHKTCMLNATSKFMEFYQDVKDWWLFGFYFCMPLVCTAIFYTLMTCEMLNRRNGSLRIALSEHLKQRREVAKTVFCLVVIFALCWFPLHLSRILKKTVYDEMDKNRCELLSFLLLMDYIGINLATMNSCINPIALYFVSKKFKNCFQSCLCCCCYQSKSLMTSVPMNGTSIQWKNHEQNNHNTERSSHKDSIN

[6] = target: T4, Endothelin-1 receptor; test: Inhibitory effect against porcine Endothelin A receptor
Procedure, shortened: (§2)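 [125I]ET-1 displacement from porcine aortic smooth muscle membranes, which are rich in ETA receptors. The IC50 is taken at the high-affinity sites and averaged over more than three independent experiments. The protocol follows an earlier report.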

[7] = target: T4, Endothelin-1 receptor; test: Inhibitory effect against porcine ET-A receptor; procedure, shortened: as §2
[8] = organism: Sus scrofa; test: Anti vasoconstriction activity was evaluated in isolated porcine coronary arteries; type: functional; conditions: read-out: pA2 (converted)
[9] = target: T1, Endothelin-1 receptor; test: Inhibitory effect against Human ET-A receptor; procedure, shortened: as §1

SMILES: CC(C)C[C@@H]1NC(=O)[C@@H](C2CCCC2)NC(=O)[C@@H]2CCCN2C(=O)[C@@H](CC(=O)O)NC(=O)[C@@H](Cc2c[nH]c3ccccc23)NC1=O (single isomer, unassigned)
IC50 [7]: 4 nM
IC50 [2]: 21000 nM
IC50 [3]: 4800 nM
solubility [4]: > 100000 µg/mL
IC50 max [5]: 4 nM
Kb [8]: 31.6 nM
IC50 [9]: 3.4 nM

SMILES: CC(C)C[C@@H]1NC(=O)[C@@H](C)NC(=O)[C@@H]2CCCN2C(=O)[C@@H](CC(=O)O)NC(=O)[C@@H](Cc2c[nH]c3ccccc23)NC1=O (single isomer, unassigned)
IC50 max [5]: 260 nM

SMILES: CC(C)C[C@@H]1NC(=O)[C@@H](C(C)C)NC(=O)[C@H](Cc2c[nH]c3ccccc23)NC(=O)[C@@H](CC(=O)O)NC(=O)[C@@H](Cc2c[nH]c3ccccc23)NC1=O (single isomer, unassigned)
IC50 max [5]: 150 nM

SMILES: CC(C)[C@H]1NC(=O)[C@H](C)NC(=O)[C@@H](CC(=O)O)NC(=O)[C@@H](Cc2c[nH]c3ccccc23)NC(=O)[C@@H]2CCCN2C1=O (single isomer, unassigned)
IC50 max [5]: 8500 nM

SMILES: CC(C)C[C@@H]1NC(=O)[C@@H](C(C)C)NC(=O)[C@@H]2CCCN2C(=O)[C@@H](CC(=O)O)NC(=O)[C@@H](Cc2cn(C(=O)OC(C)(C)C)c3ccccc23)NC1=O (single isomer, unassigned)
IC50 max [5]: 1500 nM

SMILES: CC(C)C[C@@H]1NC(=O)[C@@H](C(C)C)NC(=O)[C@@H]2CCCN2C(=O)[C@@H](CS(=O)(=O)O)NC(=O)[C@@H](Cc2c[nH]c3ccccc23)NC1=O (single isomer, unassigned)
IC50 [1]: 30 nM
IC50 [2]: > 100000 nM
IC50 [3]: 30000 nM
solubility [4]: > 10000 µg/mL
IC50 max [5]: 21 nM
Kb [8]: 39.8 nM
IC50 [6]: 21 nM

SMILES: CCCC[C@@H]1NC(=O)[C@@H](C(C)C)NC(=O)[C@@H]2CCCN2C(=O)[C@@H](CC(=O)O)NC(=O)[C@@H](Cc2c[nH]c3ccccc23)NC1=O (single isomer, unassigned)
IC50 max [5]: 62 nM

SMILES: CC(C)C[C@@H]1NC(=O)[C@@H](c2cccs2)NC(=O)[C@@H]2CCCN2C(=O)[C@@H](CC(=O)O)NC(=O)[C@@H](Cc2c[nH]c3ccccc23)NC1=O (single isomer, unassigned)
IC50 [7]: 3 nM
IC50 [2]: 55000 nM
IC50 [3]: 19000 nM
solubility [4]: 4000 µg/mL (≈ 6.15 mM)
IC50 max [5]: 3 nM
Kb [8]: 7.94 nM
IC50 [9]: 1.2 nM

SMILES: CC(C)C[C@@H]1NC(=O)[C@@H](C(C)C)NC(=O)[C@@H]2CCCN2C(=O)[C@@H](CC(=O)O)NC(=O)[C@@H](Cc2ccccc2)NC1=O (single isomer, unassigned)
IC50 max [5]: > 100000 nM

SMILES: CC[C@H](C)[C@@H]1NC(=O)[C@@H](C(C)C)NC(=O)[C@@H]2CCCN2C(=O)[C@@H](CC(=O)O)NC(=O)[C@@H](Cc2c[nH]c3ccccc23)NC1=O (stereo in doubt)
IC50 max [5]: 230 nM

Continued, in another order:

IC50 [1]: 590 nM
IC50 [2]: > 100000 nM
IC50 [3]: > 100000 nM
solubility [4]: 210 µg/mL (≈ 0.343 mM)
IC50 max [5]: 1400 nM
IC50 [6]: 1400 nM
SMILES: CC[C@H](C)[C@H]1NC(=O)[C@H](C)NC(=O)[C@@H](CCC(=O)O)NC(=O)[C@@H](Cc2c[nH]c3ccccc23)NC(=O)[C@H](CC(C)C)NC1=O (HELM PEPTIDE1{A.[CC[C@H](C)[C@@H](N[*:1])C(=O)[*:2]].L.[dW].[dE]}$PEPTIDE1,PEPTIDE1,1:R1-5:R2$$$V2.0)

IC50 max [5]: 34 nM
SMILES: CC(C)C[C@@H]1NC(=O)[C@@H](C(C)C)NC(=O)[C@H](C)N(C)C(=O)[C@@H](CC(=O)O)NC(=O)[C@@H](Cc2c[nH]c3ccccc23)NC1=O (single isomer, unassigned)

IC50 [1]: 8.3 nM
S ([4]; buffer): > 1000 mg/mL
IC50 max [5]: 22 nM
SMILES: CC(C)C[C@@H]1NC(=O)[C@@H](C(C)C)NC(=O)[C@@H]2CCCN2C(=O)[C@@H](CC(=O)O)NC(=O)[C@@H](Cc2c[nH]c3ccccc23)NC1=O (single isomer, unassigned)
Kb [8]: 39.8 nM

IC50 max [5]: 20 nM
SMILES: CC(C)C[C@@H]1NC(=O)[C@@H](C(C)C)NC(=O)[C@@H]2CSCN2C(=O)[C@@H](CC(=O)O)NC(=O)[C@@H](Cc2c[nH]c3ccccc23)NC1=O (single isomer, unassigned)

IC50 max [5]: 2800 nM
SMILES: CC(C)[C@H]1NC(=O)[C@H](CC(=O)O)NC(=O)[C@@H](CC(=O)O)NC(=O)[C@@H](Cc2c[nH]c3ccccc23)NC(=O)[C@H](C)NC1=O (single isomer, unassigned)

IC50 max [5]: 140 nM
SMILES: CC(C)C[C@@H]1NC(=O)[C@@H](C(C)C)NC(=O)[C@H](CS(=O)(=O)O)NC(=O)[C@@H](CC(=O)O)NC(=O)[C@@H](Cc2c[nH]c3ccccc23)NC1=O (single isomer, unassigned)

IC50 max [5]: 270 nM
SMILES: CC(C)C[C@@H]1NC(=O)[C@@H](C(C)C)NC(=O)[C@H]([C@@H](C)O)NC(=O)[C@@H](CC(=O)O)NC(=O)[C@@H](Cc2c[nH]c3ccccc23)NC1=O (stereo in doubt)
